Source: ChEMBL document CHEMBL1147665, “Design, synthesis, and biological evaluation of 4-alkyliden-beta lactams: new products with promising antibiotic activity against resistant bacteria” (J Med Chem, 2006)
Converted amounts (≈) assume the structure as drawn.

What was measured:
Type in all cases: functional
[1] = test system: Staphylococcus epidermidis; assay: Antibacterial activity against Staphylococcus epidermidis
Method in brief: (§1)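 Broth microdilution MIC per CLSI guidelines in Mueller-Hinton broth: serial 2-fold dilutions, inoculum 5 × 10⁵ CFU/mL in equal volume, 35 °C for 16-20 h. MIC = lowest concentration with no visible turbidity. Recent clinical isolates (43 total, Gram-positive and Gram-negative); values given as MIC ranges, MIC₅₀ and MIC₉₀ per species.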

Streptococcus pneumoniae = assay: Antibacterial activity against Streptococcus pneumoniae; method in brief: as §1
Streptococcus pyogenes = assay: Antibacterial activity against Streptococcus pyogenes; method in brief: as §1
Haemophilus influenzae = assay: Antibacterial activity against Haemophilus influenzae; method in brief: as §1
Enterococcus = assay: Antibacterial activity against Enterococcus spp; method in brief: as §1
Staphylococcus aureus [2] = assay: Antibacterial activity against methicillin-susceptible Staphylococcus aureus; method in brief: as §1
Staphylococcus aureus [3] = assay: Antibacterial activity against methicillin-resistant Staphylococcus aureus
Method in brief: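 Clinical isolates (3 MRSA in a 43-strain panel). Broth microdilution per CLSI, serial 2-fold dilutions in Mueller-Hinton broth, inoculum 5 × 10⁵ CFU/mL, 35 °C for 16-20 h. MIC = lowest concentration with no visible turbidity; reported as MIC range, MIC₅₀ and MIC₉₀ across isolates.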

CCOC(=O)/C=C1\NC(=O)[C@@H]1[C@@H](C)OC(=O)c1cc(OC)c(OC)c(OC)c1
MIC50 [1]: 128 µg/mL (≈ 325 µM) | MIC90 [1]: > 128 µg/mL | MIC50 (Streptococcus pneumoniae): 128 µg/mL (≈ 325 µM) | MIC90 (Streptococcus pneumoniae): 128 µg/mL (≈ 325 µM) | MIC50 (Streptococcus pyogenes): 128 µg/mL (≈ 325 µM) | MIC90 (Streptococcus pyogenes): > 128 µg/mL | MIC50 (Haemophilus influenzae): 128 µg/mL (≈ 325 µM) | MIC90 (Haemophilus influenzae): > 128 µg/mL | MIC50 (Enterococcus): > 128 µg/mL | MIC90 (Enterococcus): > 128 µg/mL | MIC50 (Staphylococcus aureus [2]): > 128 µg/mL | MIC90 (Staphylococcus aureus [2]): > 128 µg/mL

CCOC(=O)/C=C1\NC(=O)[C@@H]1[C@@H](C)OC(=O)c1ccc(O)cc1
MIC50 [1]: 8 µg/mL (≈ 25.1 µM) | MIC90 [1]: > 128 µg/mL | MIC50 (Streptococcus pneumoniae): 128 µg/mL (≈ 401 µM) | MIC90 (Streptococcus pneumoniae): 128 µg/mL (≈ 401 µM) | MIC50 (Streptococcus pyogenes): 128 µg/mL (≈ 401 µM) | MIC90 (Streptococcus pyogenes): > 128 µg/mL | MIC50 (Enterococcus): > 128 µg/mL | MIC90 (Enterococcus): > 128 µg/mL | MIC50 (Staphylococcus aureus [2]): > 128 µg/mL | MIC90 (Staphylococcus aureus [2]): > 128 µg/mL

COc1cc(C(=O)O[C@H](C)[C@H]2C(=O)N/C2=C\C(=O)O)cc(OC)c1OC
MIC50 [1]: > 128 µg/mL | MIC90 [1]: > 128 µg/mL | MIC50 (Streptococcus pneumoniae): 128 µg/mL (≈ 350 µM) | MIC90 (Streptococcus pneumoniae): 128 µg/mL (≈ 350 µM) | MIC50 (Streptococcus pyogenes): > 128 µg/mL | MIC90 (Streptococcus pyogenes): > 128 µg/mL | MIC50 (Haemophilus influenzae): 128 µg/mL (≈ 350 µM) | MIC90 (Haemophilus influenzae): 128 µg/mL (≈ 350 µM) | MIC50 (Enterococcus): > 128 µg/mL | MIC90 (Enterococcus): > 128 µg/mL | MIC50 (Staphylococcus aureus [2]): > 128 µg/mL | MIC90 (Staphylococcus aureus [2]): > 128 µg/mL

C[C@@H](O[Si](C)(C)C(C)(C)C)[C@H]1C(=O)N/C1=C\C(=O)OCc1ccccc1
MIC50 [1]: > 128 µg/mL | MIC90 [1]: > 128 µg/mL | MIC50 (Streptococcus pneumoniae): 128 µg/mL (≈ 341 µM) | MIC90 (Streptococcus pneumoniae): 128 µg/mL (≈ 341 µM) | MIC50 (Streptococcus pyogenes): 128 µg/mL (≈ 341 µM) | MIC90 (Streptococcus pyogenes): > 128 µg/mL | MIC50 (Haemophilus influenzae): 128 µg/mL (≈ 341 µM) | MIC90 (Haemophilus influenzae): > 128 µg/mL | MIC50 (Enterococcus): > 128 µg/mL | MIC90 (Enterococcus): > 128 µg/mL | MIC50 (Staphylococcus aureus [2]): > 128 µg/mL | MIC90 (Staphylococcus aureus [2]): > 128 µg/mL

COc1cc(C(=O)O[C@H](C)[C@H]2C(=O)N/C2=C\C(=O)O)cc(OC)c1O
MIC50 [1]: > 128 µg/mL | MIC90 [1]: > 128 µg/mL | MIC50 (Streptococcus pneumoniae): 128 µg/mL (≈ 364 µM) | MIC90 (Streptococcus pneumoniae): 128 µg/mL (≈ 364 µM) | MIC50 (Streptococcus pyogenes): > 128 µg/mL | MIC90 (Streptococcus pyogenes): > 128 µg/mL | MIC50 (Haemophilus influenzae): 128 µg/mL (≈ 364 µM) | MIC90 (Haemophilus influenzae): 128 µg/mL (≈ 364 µM) | MIC50 (Enterococcus): > 128 µg/mL | MIC90 (Enterococcus): > 128 µg/mL | MIC50 (Staphylococcus aureus [2]): > 128 µg/mL | MIC90 (Staphylococcus aureus [2]): > 128 µg/mL

C[C@@H](O[Si](C)(C)C(C)(C)C)[C@H]1C(=O)N/C1=C\C(=O)OCc1cc(O)cc(O)c1
MIC50 [1]: 128 µg/mL (≈ 314 µM) | MIC90 [1]: > 128 µg/mL | MIC50 (Streptococcus pneumoniae): 32 µg/mL (≈ 78.5 µM) | MIC90 (Streptococcus pneumoniae): 32 µg/mL (≈ 78.5 µM) | MIC50 (Staphylococcus aureus [3]): 64 µg/mL (≈ 157 µM) | MIC90 (Staphylococcus aureus [3]): 128 µg/mL (≈ 314 µM) | MIC50 (Streptococcus pyogenes): 32 µg/mL (≈ 78.5 µM) | MIC90 (Streptococcus pyogenes): 32 µg/mL (≈ 78.5 µM) | MIC50 (Enterococcus): 128 µg/mL (≈ 314 µM) | MIC90 (Enterococcus): 128 µg/mL (≈ 314 µM) | MIC50 (Staphylococcus aureus [2]): 64 µg/mL (≈ 157 µM) | MIC90 (Staphylococcus aureus [2]): 64 µg/mL (≈ 157 µM)

C[C@@H](O[Si](C)(C)C(C)(C)C)[C@H]1C(=O)N/C1=C\C(=O)OCc1cc(C(F)(F)F)cc(C(F)(F)F)c1
MIC50 [1]: > 128 µg/mL | MIC90 [1]: > 128 µg/mL | MIC50 (Streptococcus pneumoniae): 128 µg/mL (≈ 250 µM) | MIC90 (Streptococcus pneumoniae): > 128 µg/mL | MIC50 (Streptococcus pyogenes): 128 µg/mL (≈ 250 µM) | MIC90 (Streptococcus pyogenes): > 128 µg/mL | MIC50 (Haemophilus influenzae): > 128 µg/mL | MIC90 (Haemophilus influenzae): > 128 µg/mL | MIC50 (Enterococcus): > 128 µg/mL | MIC90 (Enterococcus): > 128 µg/mL | MIC50 (Staphylococcus aureus [2]): > 128 µg/mL | MIC90 (Staphylococcus aureus [2]): > 128 µg/mL

CCOC(=O)C[C@H]1NC(=O)[C@@H]1[C@@H](C)O[Si](C)(C)C(C)(C)C
MIC50 [1]: > 128 µg/mL | MIC90 [1]: > 128 µg/mL | MIC50 (Streptococcus pneumoniae): > 128 µg/mL | MIC90 (Streptococcus pneumoniae): > 128 µg/mL | MIC50 (Streptococcus pyogenes): > 128 µg/mL | MIC90 (Streptococcus pyogenes): > 128 µg/mL | MIC50 (Haemophilus influenzae): 128 µg/mL (≈ 406 µM) | MIC90 (Haemophilus influenzae): > 128 µg/mL | MIC50 (Enterococcus): > 128 µg/mL | MIC90 (Enterococcus): > 128 µg/mL | MIC50 (Staphylococcus aureus [2]): > 128 µg/mL | MIC90 (Staphylococcus aureus [2]): > 128 µg/mL

CCOC(=O)/C=C1\NC(=O)[C@@H]1[C@@H](C)OC(=O)c1cc(OCc2ccccc2)c(O)c(OCc2ccccc2)c1
MIC50 [1]: > 128 µg/mL | MIC90 [1]: > 128 µg/mL | MIC50 (Streptococcus pneumoniae): > 128 µg/mL | MIC90 (Streptococcus pneumoniae): > 128 µg/mL | MIC50 (Streptococcus pyogenes): > 128 µg/mL | MIC90 (Streptococcus pyogenes): > 128 µg/mL | MIC50 (Haemophilus influenzae): 128 µg/mL (≈ 241 µM) | MIC90 (Haemophilus influenzae): 128 µg/mL (≈ 241 µM) | MIC50 (Enterococcus): > 128 µg/mL | MIC90 (Enterococcus): > 128 µg/mL | MIC50 (Staphylococcus aureus [2]): > 128 µg/mL | MIC90 (Staphylococcus aureus [2]): > 128 µg/mL

COc1cc(C(=O)O[C@H](C)[C@H]2C(=O)N/C2=C\C(=O)OCc2ccccc2)cc(OC)c1OC
MIC50 [1]: 4 µg/mL (≈ 8.78 µM) | MIC90 [1]: 16 µg/mL (≈ 35.1 µM) | MIC50 (Streptococcus pneumoniae): > 128 µg/mL | MIC90 (Streptococcus pneumoniae): > 128 µg/mL | MIC50 (Staphylococcus aureus [3]): 128 µg/mL (≈ 281 µM) | MIC90 (Staphylococcus aureus [3]): 128 µg/mL (≈ 281 µM) | MIC50 (Streptococcus pyogenes): 128 µg/mL (≈ 281 µM) | MIC90 (Streptococcus pyogenes): > 128 µg/mL | MIC50 (Haemophilus influenzae): > 128 µg/mL | MIC90 (Haemophilus influenzae): > 128 µg/mL | MIC50 (Enterococcus): 128 µg/mL (≈ 281 µM) | MIC90 (Enterococcus): > 128 µg/mL | MIC50 (Staphylococcus aureus [2]): 8 µg/mL (≈ 17.6 µM) | MIC90 (Staphylococcus aureus [2]): 16 µg/mL (≈ 35.1 µM)

C[C@@H](O[Si](C)(C)C(C)(C)C)[C@H]1C(=O)N/C1=C\C(=O)N[C@@H](Cc1ccc(O)cc1)C(=O)OC(C)(C)C
MIC50 [1]: > 128 µg/mL | MIC90 [1]: > 128 µg/mL | MIC50 (Streptococcus pneumoniae): > 128 µg/mL | MIC90 (Streptococcus pneumoniae): > 128 µg/mL | MIC50 (Streptococcus pyogenes): > 128 µg/mL | MIC90 (Streptococcus pyogenes): > 128 µg/mL | MIC50 (Haemophilus influenzae): > 128 µg/mL | MIC90 (Haemophilus influenzae): > 128 µg/mL | MIC50 (Enterococcus): > 128 µg/mL | MIC90 (Enterococcus): > 128 µg/mL | MIC50 (Staphylococcus aureus [2]): > 128 µg/mL | MIC90 (Staphylococcus aureus [2]): > 128 µg/mL
